Assay [1] concerns Echinochloa crus-galli. Put plainly: Herbicidal activity against Echinochloa crus-galli (barnyard grass) assessed as inhibition of fresh plant weight at 750 g/ha using postemergence protocol measured after 24 days under green house conditions. To be noted: post-emergence.
Assay [2] has as its system Brassica rapa subsp. oleifera. Put plainly: Herbicidal activity against Brassica rapa subsp. oleifera assessed as inhibition of fresh plant weight at 750 g/ha using postemergence protocol measured after 24 days under green house conditions. To be noted: post-emergence.
For assay [3], the system named is Spirodela polyrhiza. As to the kind of experiment: Inhibition of chlorophyll in Spirodela polyrhiza fronds at 1 ug/mL using light intensity of 45 uE/m2/s measured after 7 days. It is filed as functional. The settings on record: 168 h. In a few lines: (§1)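 Giant duckweed assay. Compound in DMF dropped onto filter paper, solvent evaporated 15 min, paper placed in flask with 15 mL fresh medium and shaken >10 min. 10 fronds inoculated per flask and grown 7 days at 23-26 °C, 16 h light/8 h dark, ca. 45 µE m^-2 s^-1. DMF plus medium served as control. Chl extracted in 96% ethanol overnight at 4 °C; OD read at 665 and 649 nm; content expressed as percent of control.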

For assay [4], the system named is Spirodela polyrhiza. Put plainly: Inhibition of chlorophyll in Spirodela polyrhiza fronds at 10 ug/mL using light intensity of 45 uE/m2/s measured after 7 days. In kind it is functional. To be noted: 168 h. A digest of the protocol:
as §1

The test system of assay [5] is Amaranthus retroflexus. Put plainly: Herbicidal activity against Amaranthus retroflexus assessed as inhibition of fresh plant weight at 750 g/ha using preemergence protocol measured after 24 days under green house conditions. The settings on record: pre-emergence.
The subject of assay [6] is Digitaria. Put plainly: Herbicidal activity against Digitaria adscendens assessed as inhibition of fresh plant weight at 750 g/ha using postemergence protocol measured after 24 days under green house conditions. To be noted: in Digitaria adscendens, post-emergence.
The subject of assay [7] is Amaranthus retroflexus. Put plainly: Herbicidal activity against Amaranthus retroflexus assessed as inhibition of fresh plant weight at 750 g/ha using postemergence protocol measured after 24 days under green house conditions. To be noted: post-emergence.
The subject of assay [8] is Brassica rapa subsp. oleifera. Put plainly: Herbicidal activity against Brassica rapa subsp. oleifera assessed as inhibition of fresh plant weight at 750 g/ha using preemergence protocol measured after 24 days under green house conditions. To be noted: pre-emergence.
In assay [9] the test system is Echinochloa crus-galli. As to the kind of experiment: Herbicidal activity against Echinochloa crus-galli (barnyard grass) assessed as inhibition of fresh plant weight at 750 g/ha using preemergence protocol measured after 24 days under green house conditions. To be noted: pre-emergence.
Assay [10] deals with Digitaria. As to the kind of experiment: Herbicidal activity against Digitaria adscendens assessed as inhibition of fresh plant weight at 750 g/ha using preemergence protocol measured after 24 days under green house conditions. To be noted: in Digitaria adscendens, pre-emergence.

As usually defined, the inhibition is the share of the control response that was lost under treatment. As to `Cc1cc(-c2cccc(C(F)(F)F)c2)c(NCc2ccc(Cl)cc2)nn1`, the inhibition at 750 g/ha stood at 15% in the assay on Echinochloa crus-galli [1]; 27% in assay [2]; 3% with Amaranthus retroflexus [5]; 18% in the assay with Digitaria [6]; 44% with Amaranthus retroflexus [7]; 7% in assay [8]. In addition, the values for the inhibition at 750 g/ha with Echinochloa crus-galli [9] and with Digitaria [10] were 9% and 0%, respectively. Further, the inhibition at 1 µg/mL in the assay on Spirodela polyrhiza [3] amounted to 25%. Also, in the assay with Spirodela polyrhiza [4], the inhibition at 10 µg/mL is 85%.

Take `Cc1cc(-c2cccc(C(F)(F)F)c2)c(NCc2ccccc2Cl)nn1`: the inhibition at 750 g/ha stood at 26% in the assay with Echinochloa crus-galli [1]; 34% in assay [2]; 36% in the assay on Amaranthus retroflexus [5]; 29% in the assay with Digitaria [6]; 33% in the assay on Amaranthus retroflexus [7]; 0% in [8]. Also, the values for the inhibition at 750 g/ha in the assay on Echinochloa crus-galli [9] and in the assay on Digitaria [10] were 3% and 1%, respectively. Moreover, in the assay with Spirodela polyrhiza [3], the inhibition at 1 µg/mL was determined as 73%. For the same molecule, the inhibition at 10 µg/mL in the assay with Spirodela polyrhiza [4] was 90%.

As to `Cc1cc(-c2cccc(C(F)(F)F)c2)c(NC(C)c2ccccc2)nn1` (stereo not given), the inhibition at 750 g/ha stood at 43% in the assay with Echinochloa crus-galli [1]; 0% in assay [2]; 10% in the assay with Amaranthus retroflexus [5]; 54% in the assay with Digitaria [6]; 7% with Amaranthus retroflexus [7]; 12% in assay [8]. The inhibition at 750 g/ha in the assay with Echinochloa crus-galli [9] was found to be 10%; in the assay with Digitaria [10], 12%. This molecule had an inhibition at 1 µg/mL in the assay on Spirodela polyrhiza [3] of 31%. Also, the inhibition at 10 µg/mL in the assay with Spirodela polyrhiza [4] came to 63%.

Regarding `Cc1cc(-c2cccc(C(F)(F)F)c2)c(NC(C)c2ccc(F)cc2)nn1` (stereo not given), the inhibition at 750 g/ha came to 0% in the assay on Echinochloa crus-galli [1]; 0% in [2]; 1% in the assay with Amaranthus retroflexus [5]; 57% with Digitaria [6]; 1% in the assay on Amaranthus retroflexus [7]; 13% in assay [8]. Moreover, the inhibition at 750 g/ha in the assay on Echinochloa crus-galli [9] was determined as 14%; in the assay with Digitaria [10], 28%. In addition, in the assay on Spirodela polyrhiza [3], at 1 µg/mL the inhibition was 47%. In the assay with Spirodela polyrhiza [4], this molecule gave an inhibition at 10 µg/mL of 79%.

As to `Cc1cc(-c2cccc(C(F)(F)F)c2)c(NC(C)c2ccc(Cl)cc2)nn1` (stereo not given), the inhibition at 750 g/ha in the assay with Echinochloa crus-galli [1] came out at 27%; in assay [2], 8%; with Amaranthus retroflexus [5] it was 16%; in the assay with Digitaria [6], 67%; with Amaranthus retroflexus [7] it was 17%; in [8], 2%. For the same molecule, the inhibition at 750 g/ha with Echinochloa crus-galli [9] was determined as 13%; in the assay on Digitaria [10], 11%. The inhibition at 1 µg/mL with Spirodela polyrhiza [3] came to 15%. This molecule also returned an inhibition at 10 µg/mL with Spirodela polyrhiza [4] of 23%.

Consider `Cc1cc(-c2cccc(C(F)(F)F)c2)c(NCCc2ccccc2)nn1`, for which the inhibition at 750 g/ha was 13% in the assay with Echinochloa crus-galli [1]; 45% in assay [2]; 16% in the assay with Amaranthus retroflexus [5]; 11% with Digitaria [6]; 30% with Amaranthus retroflexus [7]; 0% in [8]. For the same molecule, the inhibition at 750 g/ha in the assay on Echinochloa crus-galli [9] stood at 4%; in the assay on Digitaria [10], 27%. Besides, in the assay with Spirodela polyrhiza [3], the inhibition at 1 µg/mL stood at 100%. This molecule also displayed an inhibition at 10 µg/mL with Spirodela polyrhiza [4] of 100%.

As for `Cc1cc(-c2cccc(C(F)(F)F)c2)c(Nc2ccccc2C)nn1`, the inhibition at 750 g/ha with Echinochloa crus-galli [1] was 10%; in assay [2], 86%; with Amaranthus retroflexus [5], 0%; in the assay on Digitaria [6], 1%; with Amaranthus retroflexus [7], 38%; in assay [8], 7%. The results for the inhibition at 750 g/ha in the assay on Echinochloa crus-galli [9] and in the assay on Digitaria [10] were 0% and 11%, respectively. Testing at 1 µg/mL in the assay with Spirodela polyrhiza [3] gave an inhibition of 65%. For the same molecule, the inhibition at 10 µg/mL with Spirodela polyrhiza [4] was 83%.

In the case of `Cc1ccc(Nc2nnc(C)cc2-c2cccc(C(F)(F)F)c2)c(C)c1`, the inhibition at 750 g/ha with Echinochloa crus-galli [1] is 25%; in assay [2], 22%; in the assay on Amaranthus retroflexus [5], 0%; with Digitaria [6] it was 11%; in the assay on Amaranthus retroflexus [7], 0%; in [8] it was 10%. Also, the figures for the inhibition at 750 g/ha with Echinochloa crus-galli [9] and with Digitaria [10] were 0% and 7%, respectively. Testing at 1 µg/mL in the assay on Spirodela polyrhiza [3] gave an inhibition of 69%. In the assay with Spirodela polyrhiza [4], the inhibition at 10 µg/mL was found to be 72%.

`COc1ccccc1Nc1nnc(C)cc1-c1cccc(C(F)(F)F)c1`: the inhibition at 750 g/ha amounted to 11% in the assay with Echinochloa crus-galli [1]; 6% in assay [2]; 4% with Amaranthus retroflexus [5]; 0% with Digitaria [6]; 30% with Amaranthus retroflexus [7]; 9% in assay [8]. The inhibition at 750 g/ha in the assay on Echinochloa crus-galli [9] and in the assay with Digitaria [10] was 0% throughout. Besides, in the assay on Spirodela polyrhiza [3], testing at 1 µg/mL gave an inhibition of 62%. This molecule came in with an inhibition at 10 µg/mL with Spirodela polyrhiza [4] of 82%.

As for `COc1ccc(Nc2nnc(C)cc2-c2cccc(C(F)(F)F)c2)cc1`, the inhibition at 750 g/ha in the assay with Echinochloa crus-galli [1] was found to be 28%; in assay [2] it was 44%; with Amaranthus retroflexus [5], 55%; with Digitaria [6], 89%; in the assay on Amaranthus retroflexus [7], 27%; in assay [8], 13%. The inhibition at 750 g/ha came to 5% in the assay with Echinochloa crus-galli [9] and 2% in the assay on Digitaria [10]. Moreover, the inhibition at 1 µg/mL in the assay on Spirodela polyrhiza [3] worked out at 100%. The same molecule came in with an inhibition at 10 µg/mL in the assay with Spirodela polyrhiza [4] of 100%.

In the case of `Cc1cc(-c2cccc(C(F)(F)F)c2)c(Nc2ccccc2Cl)nn1`, the inhibition at 750 g/ha with Echinochloa crus-galli [1] worked out at 24%; in [2], 93%; with Amaranthus retroflexus [5], 10%; in the assay with Digitaria [6] it was 19%; in the assay on Amaranthus retroflexus [7], 41%; in assay [8] it was 9%. For the same molecule, the inhibition at 750 g/ha with Echinochloa crus-galli [9] was found to be 2%; with Digitaria [10] it was 0%. The inhibition at 1 µg/mL with Spirodela polyrhiza [3] stood at 82%. For the same molecule, the inhibition at 10 µg/mL in the assay with Spirodela polyrhiza [4] turned out to be 100%.

In the case of `Cc1cc(-c2cccc(C(F)(F)F)c2)c(Nc2cccc(Cl)c2)nn1`, the inhibition at 750 g/ha in the assay with Echinochloa crus-galli [1] is 7%; in assay [2], 63%; in the assay with Amaranthus retroflexus [5], 12%; with Digitaria [6], 5%; with Amaranthus retroflexus [7], 38%; in [8] it was 3%. In addition, the inhibition at 750 g/ha in the assay with Echinochloa crus-galli [9] and in the assay on Digitaria [10] was 0% in each case. Further, testing at 1 µg/mL in the assay on Spirodela polyrhiza [3] gave an inhibition of 100%. In addition, testing at 10 µg/mL in the assay on Spirodela polyrhiza [4] gave an inhibition of 100%.

`Cc1cc(-c2cccc(C(F)(F)F)c2)c(Nc2cccc(Br)c2)nn1`: the inhibition at 750 g/ha in the assay on Echinochloa crus-galli [1] came to 0%; in [2] it was 17%; with Amaranthus retroflexus [5], 0%; in the assay on Digitaria [6], 0%; with Amaranthus retroflexus [7] it was 30%; in assay [8], 14%. The inhibition at 750 g/ha in the assay on Echinochloa crus-galli [9] and with Digitaria [10] was 0% throughout. Moreover, in the assay on Spirodela polyrhiza [3], the inhibition at 1 µg/mL is 100%. In the assay with Spirodela polyrhiza [4], this molecule showed an inhibition at 10 µg/mL of 100%.

With `Cc1cc(-c2cccc(C(F)(F)F)c2)c(Nc2ccc(Br)cc2)nn1`, the inhibition at 750 g/ha was 13% in the assay on Echinochloa crus-galli [1]; 36% in [2]; 54% with Amaranthus retroflexus [5]; 26% in the assay with Digitaria [6]; 45% in the assay on Amaranthus retroflexus [7]; 26% in assay [8]. Further, the inhibition at 750 g/ha in the assay with Echinochloa crus-galli [9] worked out at 15%; with Digitaria [10], 14%. The same molecule yielded an inhibition at 1 µg/mL with Spirodela polyrhiza [3] of 59%. For the same molecule, the inhibition at 10 µg/mL with Spirodela polyrhiza [4] stood at 63%.

As for `Cc1cc(-c2cccc(C(F)(F)F)c2)c(Nc2ccc(OC(F)(F)F)cc2)nn1`, the inhibition at 750 g/ha with Echinochloa crus-galli [1] was 21%; in [2] it was 50%; with Amaranthus retroflexus [5], 35%; in the assay on Digitaria [6], 35%; in the assay on Amaranthus retroflexus [7] it was 26%; in assay [8], 0%. Further, the inhibition at 750 g/ha came to 0% in the assay with Echinochloa crus-galli [9] and 5% in the assay on Digitaria [10]. The inhibition at 1 µg/mL in the assay on Spirodela polyrhiza [3] came to 65%. The molecule also came in with an inhibition at 10 µg/mL in the assay with Spirodela polyrhiza [4] of 83%.

Consider `Cc1cc(-c2cccc(C(F)(F)F)c2)c(NCc2ccccc2F)nn1`, for which the inhibition at 750 g/ha in the assay with Echinochloa crus-galli [1] was determined as 10%; in [2], 49%; with Amaranthus retroflexus [5], 8%; in the assay with Digitaria [6], 24%; in the assay with Amaranthus retroflexus [7] it was 44%; in assay [8], 24%. The inhibition at 750 g/ha in the assay on Echinochloa crus-galli [9] and with Digitaria [10] was 0% in each case. This molecule also displayed an inhibition at 1 µg/mL with Spirodela polyrhiza [3] of 77%. The inhibition at 10 µg/mL with Spirodela polyrhiza [4] turned out to be 81%.

The values are drawn from ChEMBL document CHEMBL3046507, “Synthesis and herbicidal activities of novel 3-N-substituted amino-6-methyl-4-(3-trifluoromethylphenyl)pyridazine derivatives” (2008).
